Test results as given in ChEMBL document CHEMBL1157145, “Cytotoxic activity of proflavine diureas: synthesis, antitumor, evaluation and DNA binding properties of 1',1''-(acridin-3,6-diyl)-3',3''-dialkyldiureas” (Bioorg Med Chem, 2008).
Calls of active or inactive are those of the source. The calls are words filed in the database; no cut-off is given here.

Experiments:
[1] = system: HeLa; assay: Antiproliferative activity against human HeLa cells assessed as decrease in total cell population at 5.50 uM after 24 hrs; type: functional; parameters: scale not given: the % may be the effect or the level left
In short: (§1)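 Cells seeded (8 · 10^5 per 60 mm dish), allowed to settle 24 h at 37 °C, 5% CO2, then treated with a single concentration for 24 or 48 h. Adherent and floating cells counted by Coulter counter. Total cell number given as % of untreated control; floating cells as % of total cell number.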

[2] = system: HCT-116; assay: Cell cycle arrest in human HCT116 cells assessed as accumulation at G2/M phase at 77 uM after 48 hrs; type: functional
In short: (§2)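 Cells seeded at 8 · 10^5 per 60 mm dish, allowed to settle 24 h (37 °C, 5% CO2), then exposed to the drug for 24 or 48 h. Adherent plus floating cells (5 · 10^5) were fixed in cold 70% ethanol at −20 °C overnight, treated with RNase A (100 µg/mL) and stained with propidium iodide (20 µg/mL) in Vindelov's solution for 30 min at RT. Flow cytometry used 488 nm excitation, FL-2 at 585 ± 21 nm, and histograms were modelled for G0/G1, S and G2/M fractions.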

[3] = system: HeLa; assay: Cell cycle arrest in human HeLa cells assessed as accumulation at G0/G1 phase at 5.50 uM after 48 hrs; type: functional; in short: as §2
[4] = system: HeLa; assay: Cell cycle arrest in human HeLa cells assessed as accumulation at S phase at 5.50 uM after 24 hrs; type: functional; in short: as §2
[5] = system: HCT-116; assay: Cell cycle arrest in human HCT116 cells assessed as accumulation at G0/G1 phase at 77 uM after 48 hrs; type: functional; in short: as §2
[6] = system: HeLa; assay: Induction of apoptosis in human HeLa cells at 5.50 uM after 48 hrs; type: functional
In short: (§3)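 After 24 or 48 h of drug exposure, all cells were collected, combining trypsinised adherent cells with floating cells from the medium. Cells (1 × 10^6) were fixed in cold 70% ethanol overnight at −20 °C and stained with DAPI (10 µg/mL) for 30 min in the dark at RT. Under fluorescence microscopy, 300 cells per sample were scored, with condensed or fragmented nuclei counted as apoptotic.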

[7] = system: HCT-116; assay: Antiproliferative activity against human HCT116 cells assessed as decrease in total cell population at 77 uM after 24 hrs; type: functional; parameters: scale not given: the % may be the effect or the level left; in short: as §1
[8] = system: HCT-116; assay: Induction of DNA fragmentation in human HCT116 cells after 48 hrs; type: functional, cell-based
In short: (§4)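 HCT-116 cells were treated for 24 or 48 h. Adherent and floating cells (5 × 10^5) were pooled, fixed in cold 70% ethanol and held overnight at −20 °C. Samples were treated with RNase A (100 µg/mL) and stained with propidium iodide (20 µg/mL) in Vindelov's solution for 30 min at RT. Flow cytometry used 488 nm excitation with emission at 585 nm. Subdiploid (subG0/G1) particles were scored on a logarithmic scale, with debris gated out on FSC × SSC.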

[9] = system: HCT-116; assay: Antiproliferative activity against human HCT116 cells assessed as increase of floating cells in total cell population at 77 uM after 24 hrs; type: functional; in short: as §1
[10] = system: HCT-116; assay: Induction of apoptosis in human HCT116 cells at 77 uM after 48 hrs; type: functional; in short: as §3
[11] = system: HeLa; assay: Cell cycle arrest in human HeLa cells assessed as accumulation at G2/M phase at 5.50 uM after 48 hrs; type: functional; in short: as §2
[12] = system: HCT-116; assay: Antiproliferative activity against human HCT116 cells assessed as decrease in total cell population at 77 uM after 48 hrs; type: functional; parameters: scale not given: the % may be the effect or the level left; in short: as §1
[13] = system: HeLa; assay: Cell cycle arrest in human HeLa cells assessed as accumulation at G2/M phase at 5.50 uM after 24 hrs; type: functional; in short: as §2
[14] = system: HCT-116; assay: Induction of DNA fragmentation in human HCT116 cells after 24 hrs; type: functional, cell-based; in short: as §4
[15] = system: HeLa; assay: Cell cycle arrest in human HeLa cells assessed as accumulation at G0/G1 phase at 5.50 uM after 24 hrs; type: functional; in short: as §2
[16] = system: HeLa; assay: Antiproliferative activity against human HeLa cells assessed as increase of floating cells in total cell population at 5.50 uM after 48 hrs; type: functional; in short: as §1
[17] = system: HCT-116; assay: Cell cycle arrest in human HCT116 cells assessed as accumulation at G0/G1 phase at 77 uM after 24 hrs; type: functional
In short: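 Adherent plus floating cells (5 · 10^5) collected 24 or 48 h after treatment, fixed in cold 70% ethanol at −20 °C overnight, washed in PBS. RNase A (100 µg/mL) and propidium iodide (20 µg/mL) in Vindelov's solution, 30 min at RT. Flow cytometry with 488 nm excitation, emission 585 ± 21 nm; % cells per cycle phase from DNA content histograms.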

[18] = system: HCT-116; assay: Cytotoxicity against human HCT116 cells after 48 hrs by MTT assay; type: functional, cell-based; settings: HCT-116, 48 h
[19] = system: HeLa; assay: Antiproliferative activity against human HeLa cells assessed as decrease in total cell population at 5.50 uM after 48 hrs; type: functional; parameters: scale not given: the % may be the effect or the level left; in short: as §1
[20] = system: HeLa; assay: Cell cycle arrest in human HeLa cells assessed as accumulation at S phase at 5.50 uM after 48 hrs; type: functional; in short: as §2
[21] = system: HCT-116; assay: Cell cycle arrest in human HCT116 cells assessed as accumulation at G2/M phase at 77 uM after 24 hrs; type: functional; in short: as §2
[22] = system: DNA; assay: Binding affinity to calf thymus DNA at 4 uM by fluorescence spectrophotometric titration; type: nucleic-acid assay; settings: Bos taurus
In short: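 ctDNA sonicated in TE buffer, concentration taken from A260 and given in base pairs. Compound (4 µM) in 0.01 M Tris, pH 7.4, 25 °C titrated with ctDNA (0–55 µM bp) until spectra stopped changing. Excitation 424 nm, slit widths 10 nm; binding constant derived from the change in emission.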

[23] = system: HCT-116; assay: Cell cycle arrest in human HCT116 cells assessed as accumulation at S phase at 77 uM after 48 hrs; type: functional; in short: as §2
[24] = system: HCT-116; assay: Induction of apoptosis in human HCT116 cells at 77 uM after 24 hrs; type: functional; in short: as §3
[25] = system: HCT-116; assay: Cell cycle arrest in human HCT116 cells assessed as accumulation at S phase at 77 uM after 24 hrs; type: functional; in short: as §2
[26] = system: HCT-116; assay: Antiproliferative activity against human HCT116 cells assessed as increase of floating cells in total cell population at 77 uM after 48 hrs; type: functional; in short: as §1
[27] = system: HCT-116; assay: Cytotoxicity against human HCT116 cells after 72 hrs by MTT assay; type: functional, cell-based; settings: Homo sapiens, HCT-116, 72 h
[28] = system: HeLa; assay: Antiproliferative activity against human HeLa cells assessed as increase of floating cells in total cell population at 5.50 uM after 24 hrs; type: functional; in short: as §1
[29] = system: HeLa; assay: Cytotoxicity against human HeLa cells after 72 hrs by MTT assay; type: functional, cell-based
[30] = system: DNA; assay: Binding affinity to calf thymus DNA at 50 uM by circular dichroism spectrophotometric titration; type: nucleic-acid assay; settings: Bos taurus
[31] = system: HeLa; assay: Cytotoxicity against human HeLa cells after 48 hrs by MTT assay; type: functional, cell-based

In the case of `CCCCNC(=O)Nc1ccc2cc3ccc(NC(=O)NCCCC)cc3nc2c1.Cl`, the Activity [1] is reported as 92.75%, the Activity [2] is reported as 28.85% and the Activity [3] is reported as 74.91%. For the same molecule, the Activity [4] was 24.95%, the Activity [5] was 43.91% and the Activity [6] was 0.44%. For the same molecule, the Activity [7] was 47.4%, the Activity [8] was “Active” and the Activity [9] was 51.08%. For the same molecule, the Activity [10] was 3.89%, the Activity [11] was 9.6% and the Activity [12] was 27.58%. The Activity [13] was 13.88%, the Activity [14] was “Active” and the Activity [15] was 61.17%. For the same molecule, the Activity [16] was 3.93%, the Activity [17] was 39.97% and the IC50 [18] was 77 µM. The Activity [19] was 96.5%, the Activity [20] was 15.5% and the Activity [21] was 37.51%. The K [22] was 2.4 ×10⁵ /M, the Activity [23] was 27.24% and the Activity [24] was 9.67%. The Activity [25] was 22.52%, the Activity [26] was 33.41% and the IC50 [27] was 43.9 µM. For the same molecule, the Activity [28] was 4.03%, the IC50 [29] was 11.5 µM and the Activity [30] was “Active”. The IC50 [31] was 5.41 µM.
